Measurements taken from PubChem BioAssay.
Unmarked numbers belong to inactive results. Results filed as inconclusive are left out. The source made the active and inactive calls.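 How the source made its calls, unless noted: active means viability increase at or above a cutoff of the median across tested compounds plus 3 SD (cut at about 8.5% in these data, passing the limit was not always enough); inconclusive means some gains above the cutoff, reason not given; inactive means the rest.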

Key:
[1] = OD615 S. cerevisiae growth inhibition, permissive medium, pilot counter-assay, permissive growth control for S. cerevisiae lifespan shortening project (AID 705;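 active means growth inhibition above 25% in both replicates, a cutoff set 3 SD above the mean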); conditions: OD615, 24 h, at 10 µM, hits give high values
Summary of the method: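 Material: engineered DeaD yeast; Compound: one dose 10 µM, DMSO 0.25% final; Detection: absorbance (optical density) at 615 nm; Buffer or medium: permissive raffinose/galactose medium; Timing: 24 h exposure, 30 °C.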

[2] = Restrictive medium S. cerevisiae growth inhibition, OD615, pilot screen of yeast lifespan reduction project, restrictive growth control (AID 706;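 active means growth inhibition above a set limit, 3 SD over mean compound inhibition, in both replicates, cut at about 43% in these data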;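 further: modified DeaD lifespan yeast strain shifted to restrictive glucose medium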); conditions: OD615, 48 h, at 10 µM, hits give high values
Summary of the method: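 Buffer or medium: restrictive glucose medium (CSMM-D); test system: modified S. cerevisiae; doses: single dose of 10 µM compound final, 0.25% DMSO; schedule: 48 h compound exposure at 30 °C; detection: absorbance (optical density) measured at 615 nm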

[3] = viability gain of MRP-1-high H69AR cells under doxorubicin, pilot screen, MRP-1 activator project, CellTiter-Glo, duplicate (AID 807); conditions: H69AR viability with doxorubicin, CellTiter-Glo luminescence; at 10 µM; hits give high values;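 further: compound pretreatment 18-22 h then 72 h combined with doxorubicin; 0% = doxorubicin alone and 100% = vehicle without doxorubicin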
[4] = growth suppression of beta-catenin knockout HCT116, pilot screen, human colon tumor cells (AID 823;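 active means cell viability at or below a set limit in both duplicate runs, the limit being the all-compound median minus 4 SD, cut at about 23% in these data, passing the limit was not always enough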;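 further: 0% = wells killed by 20 µM Hyamine and 100% = untreated DMSO cell wells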); conditions: CellTiter-Glo, 60 h, at 10 µM, hits give low values
[5] = growth suppression of PTEN-deleted HCT116, pilot screen, cell-based, HCT116 clonal line, CellTiter-Glo (AID 824;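 active means viability at or below 27.92% in each of two runs, the all-compound median minus 4 SD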;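 further: 0% = 20 µM Hyamine control and 100% = vehicle cell control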); conditions: 60 h, at 10 µM, hits give low values
[6] = inhibitors of the yeast RAM network, pilot screen, dse1pr::URA3 reporter, 5-FOA selection (AID 869;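 active means inhibition over a set limit, the all-compound mean plus 3 SD, in both replicate runs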;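 further: 0% = DMSO wells with no growth and 100% = 10 µM 1-NA-PP1 with full growth; RAM network block rescues cells from 5-FOA so hits raise OD615 growth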); conditions: S. cerevisiae dse1pr::URA3 5-FOA growth, OD615, 2 d; at 10 µM; hits give high values; strain carries analog-sensitive mutant Cbk1 kinase
[7] = RAM signaling pathway blockade in yeast – S. cerevisiae, Pdr1DBD-CYC8 efflux-inhibited sensitized strain, primary screen (AID 1298;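 active means RAM network inhibition above 8.4% in each of two replicates, 3 SD over the compound average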;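 further: 0% = DMSO untreated cells without growth and 100% = 10 µM 1-NA-PP1 full growth; higher means more yeast growth rescued from 5-FOA killing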); conditions: S. cerevisiae cbk1-as DSE1-URA3 strain, 5-FOA growth OD615, 2 d; at 50 µM; hits give high values

Structure (SMILES): CCOc1cc(/C=N/O)cc(Br)c1OC
- growth inhibition [1]: -1.28%
- growth inhibition [2]: -18.2%
- viability increase [3]: -3.13%
- viability [4]: 106%
- viability [5]: 97.1%
- inhibition [6]: 1.22%
- RAM network inhibition [7]: 5.14%

Structure (SMILES): CCOC(=O)c1ccc(NC(=O)CSc2nc3c(c(=O)n2-c2ccccc2OC)SCC3)cc1
- growth inhibition [1]: -1.49%
- growth inhibition [2]: -14.6%
- viability increase [3]: -2.33%
- viability [4]: 85.7%
- viability [5]: 81.4%
- inhibition [6]: 1.34%
- RAM network inhibition [7]: 3.9%

Structure (SMILES): CCOC(=O)c1c(NC(=O)CN2CCCCC2)sc2c1CCCC2O (stereo not given)
- growth inhibition [1]: -10.4%
- growth inhibition [2]: -0.48%
- viability increase [3]: -4.26%
- viability [4]: 70.3%
- viability [5]: 65.2%
- inhibition [6]: -0.195%
- RAM network inhibition [7]: 4.1%

Structure (SMILES): COc1cc(CNC(=O)OCC(C)C)cc(OC)c1OC
- growth inhibition [1]: -11.4%
- growth inhibition [2]: -20.8%
- viability increase [3]: -0.03%
- viability [4]: 99.7%
- viability [5]: 99%
- inhibition [6]: 0.19%
- RAM network inhibition [7]: -0.93%

Structure (SMILES): O=C(Cn1c(=O)[nH]c2ccsc2c1=O)NC1CCCCC1
- growth inhibition [1]: -3.32%
- growth inhibition [2]: -5.46%
- viability increase [3]: 0.65%
- viability [4]: 94.9%
- viability [5]: 93.9%
- inhibition [6]: 1.41%
- RAM network inhibition [7]: -1.43%

Structure (SMILES): Cc1nc(SCC(=O)Nc2cccc(Cl)c2)n[nH]1
- growth inhibition [1]: -4.9%
- growth inhibition [2]: -4.81%
- viability increase [3]: -1.48%
- viability [4]: 97%
- viability [5]: 97.7%
- inhibition [6]: 0.56%
- RAM network inhibition [7]: -0.63%

Structure (SMILES): CC(=O)Nc1cccc(N2C(=O)CC(Cc3ccccc3)C2=O)c1 (stereo not given)
- growth inhibition [1]: -6.24%
- growth inhibition [2]: -3.32%
- viability increase [3]: -1.68%
- viability [4]: 91.5%
- viability [5]: 89%
- inhibition [6]: 0.52%
- RAM network inhibition [7]: 7.45%

Structure (SMILES): COc1cccc(-c2nnc3n2N=C(C(C)(C)C)CS3)c1
- growth inhibition [1]: -5.97%
- growth inhibition [2]: -16.3%
- viability increase [3]: -4.18%
- viability [4]: 5.81% (active)
- viability [5]: 5.52% (active)
- inhibition [6]: 0.79%
- RAM network inhibition [7]: 2.49%

Structure (SMILES): O=C1c2ccccc2S(=O)(=O)N1CC(O)COc1ccc(Br)cc1 (stereo not given)
- growth inhibition [1]: -2.32%
- growth inhibition [2]: 5.18%
- viability increase [3]: -0.35%
- viability [4]: 106%
- viability [5]: 97.4%
- inhibition [6]: 1.39%
- RAM network inhibition [7]: 2.2%

Structure (SMILES): CCc1ccc(C2CC(c3ccc(F)cc3)Nc3nc(N)nn32)cc1 (stereo not given)
- growth inhibition [1]: -4.34%
- growth inhibition [2]: 9.52%
- viability increase [3]: -0.06%
- viability [4]: 103%
- viability [5]: 95.4%
- inhibition [6]: -0.41%
- RAM network inhibition [7]: 7.69%

Structure (SMILES): Cc1ccc(N2C(=O)c3oc4ccccc4c(=O)c3C2c2cccnc2)nc1 (stereo not given)
- growth inhibition [1]: -12.7%
- growth inhibition [2]: -4.26%
- viability increase [3]: 0.88%
- viability [4]: 99.3%
- viability [5]: 102%
- inhibition [6]: 1.04%
- RAM network inhibition [7]: 5.38%

Structure (SMILES): CC(C)N(C(=O)COc1ccc(Br)cc1Cl)C(C)C
- growth inhibition [1]: -6.94%
- growth inhibition [2]: -12.8%
- viability increase [3]: 0.81%
- viability [4]: 76.5%
- viability [5]: 83.1%
- inhibition [6]: 1.12%
- RAM network inhibition [7]: 0.74%

Structure (SMILES): Cc1cc(NC(=O)c2cn(C3CCCCC3)c(=O)c3c2c2ccccc2n3C)no1
- growth inhibition [1]: -5.84%
- growth inhibition [2]: 11.9%
- viability increase [3]: -3.21%
- viability [4]: 71.7%
- viability [5]: 71.7%
- inhibition [6]: 1.8%
- RAM network inhibition [7]: 7.54%

Structure (SMILES): CCC(SCC(=O)OC)C(=O)Nc1nnc(C(C)C)s1 (stereo not given)
- growth inhibition [1]: 1.46%
- growth inhibition [2]: 8.39%
- viability increase [3]: -1.27%
- viability [4]: 98.8%
- viability [5]: 98.1%
- inhibition [6]: 2.43%
- RAM network inhibition [7]: 2.05%

Structure (SMILES): COc1ccccc1-c1nc2n(n1)C(c1ccccc1Cl)C(C(N)=O)=C(C)N2 (stereo not given)
- growth inhibition [1]: -11.6%
- growth inhibition [2]: -6.96%
- viability increase [3]: -6.22%
- viability [4]: 91%
- viability [5]: 85.9%
- inhibition [6]: -0.085%
- RAM network inhibition [7]: -1.52%

Structure (SMILES): O=C(O)CSc1cccc2cccnc12
- growth inhibition [1]: 15.6%
- growth inhibition [2]: 44.6% (active)
- viability increase [3]: -0.24%
- viability [4]: 96.5%
- viability [5]: 102%
- inhibition [6]: 1.17%
- RAM network inhibition [7]: 1.05%

Structure (SMILES): Cc1cccc(NC(=O)NCCN2C(=O)C3C4C=CC(C4)C3C2=O)c1 (stereo not given)
- growth inhibition [1]: -11.4%
- growth inhibition [2]: 8.84%
- viability increase [3]: -1.25%
- viability [4]: 104%
- viability [5]: 96.4%
- inhibition [6]: 1.83%
- RAM network inhibition [7]: 0.37%

Structure (SMILES): O=C(NC1CCCCC1)N1CCC(n2c(=O)[nH]c3ccccc32)CC1
- growth inhibition [1]: -8.88%
- growth inhibition [2]: -10.8%
- viability increase [3]: 1.07%
- viability [4]: 91.1%
- viability [5]: 89.6%
- inhibition [6]: 2.25%
- RAM network inhibition [7]: 5.7%

Structure (SMILES): COc1ccccc1C1(CC(=O)O)CCOC(C)(C)C1 (stereo not given)
- growth inhibition [1]: -2.27%
- growth inhibition [2]: -9.79%
- viability increase [3]: -1.61%
- viability [4]: 90.9%
- viability [5]: 92.2%
- inhibition [6]: 0.095%
- RAM network inhibition [7]: -1.44%

Structure (SMILES): COc1ccc(Nc2nc(C)cc(C)c2C#N)cc1OC
- growth inhibition [1]: -2.02%
- growth inhibition [2]: 5.43%
- viability increase [3]: 1.79%
- viability [4]: 107%
- viability [5]: 107%
- inhibition [6]: 0.715%
- RAM network inhibition [7]: 1.79%

Structure (SMILES): Cc1[nH]nc2c1C(c1ccccc1F)NC2=O (stereo not given)
- growth inhibition [1]: -0.665%
- growth inhibition [2]: -2.84%
- viability increase [3]: -1.22%
- viability [4]: 106%
- viability [5]: 97.9%
- inhibition [6]: 2.04%
- RAM network inhibition [7]: -0.67%

Structure (SMILES): CCOc1ccc(-n2c(Cc3cc(=O)[nH]c(=O)[nH]3)nnc2SCc2cccnc2)cc1
- growth inhibition [1]: 2.83%
- growth inhibition [2]: 5.83%
- viability increase [3]: 1.08%
- viability [4]: 107%
- viability [5]: 105%
- inhibition [6]: 1.84%
- RAM network inhibition [7]: 0.84%

Structure (SMILES): COc1ccc(C(=O)c2c[nH]c3ccccc23)cc1
- growth inhibition [1]: -4.92%
- growth inhibition [2]: 2.61%
- viability increase [3]: -1.32%
- viability [4]: 101%
- viability [5]: 96.4%
- inhibition [6]: 0.695%
- RAM network inhibition [7]: -1.45%

Structure (SMILES): CCCCCc1nnc(NC(=O)OCCC)s1
- growth inhibition [1]: -1%
- growth inhibition [2]: 14.7%
- viability increase [3]: -3.57%
- viability [4]: 97.8%
- viability [5]: 91.2%
- inhibition [6]: 0.63%
- RAM network inhibition [7]: -0.93%

Structure (SMILES): O=C1CC(N2CCN(C/C=C/c3ccccc3)CC2)C(=O)N1CCc1ccccc1 (stereo not given)
- growth inhibition [1]: -12.7%
- growth inhibition [2]: -9.45%
- viability increase [3]: -0.11%
- viability [4]: 72.8%
- viability [5]: 77.6%
- inhibition [6]: 1.02%
- RAM network inhibition [7]: 7.71%
